# Legend:
# [1] = Inhibition of HCV NS3 protease by FRET assay; set-up: species or system Hepacivirus hominis
# Method in brief: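 Full-length HCV NS3 (protease–helicase/NTPase) protein, protease activity read by FRET. Enzyme at 1 nM incubated 10 min at 30 °C in 50 mM HEPES pH 7.5, 10 mM DTT, 40% glycerol before measurement. Inhibitor Ki given with standard deviation. Wild type and the A156T and D168V variants were tested.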
# NS3 protease = NS3 protease (Hepatitis C virus subtype 1b, UniProt Q0ZMF1, A156T); assay: Inhibition of HCV NS3 protease A156T mutant by FRET assay; set-up: species or system Hepacivirus hominis
# Method in brief: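 Protease activity of full-length HCV NS3 (protease–helicase/NTPase) was measured by FRET. 1 nM enzyme was incubated 10 min at 30 °C in 50 mM HEPES pH 7.5, 10 mM DTT, 40% glycerol before read-out.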
compound,measurement,setting,value
O=C(O)CNc1nc(Cl)c(Cc2ccccc2)n(CC(=O)Nc2ccccc2C(=O)NS(=O)(=O)c2ccc(C(F)(F)F)cc2)c1=O,Ki,[1],1.5 µM
same,Ki,NS3 protease,2.5 µM
Cc1c(Cl)nc(NCC(N)=O)c(=O)n1CC(=O)Nc1ccccc1C(=O)NS(=O)(=O)c1ccc(C(F)(F)F)cc1,Ki,[1],18 µM
C=C[C@@H]1C[C@]1(NC(=O)C(c1ccccc1)n1c(C)c(Cl)nc(NC(=O)OC(C)(C)C)c1=O)C(=O)O (stereo in doubt; 29b),Ki,[1],13 µM
O=C(O)CNc1nc(Cl)cn(C(C(=O)Nc2ccccc2C(=O)NS(=O)(=O)c2ccc(C(F)(F)F)cc2)c2ccccc2)c1=O (centres undefined),Ki,[1],2.3 µM
same,Ki,NS3 protease,1.8 µM
C=C[C@@H]1C[C@]1(NC(=O)C(c1ccccc1)n1c(C)c(Cl)nc(NCC(=O)N2CCOCC2)c1=O)C(=O)NS(=O)(=O)C1CC1 (some centres undefined),Ki,[1],10 µM
C=C[C@@H]1C[C@]1(NC(=O)C(c1ccccc1)n1c(C)c(Cl)nc(NC(=O)OC(C)(C)C)c1=O)C(=O)NS(=O)(=O)C1CC1 (some centres undefined),Ki,[1],4.3 µM
same,Ki,NS3 protease,5.9 µM
C=C[C@@H]1C[C@]1(NC(=O)C(c1ccccc1)n1c(C)c(Cl)nc(NCC(=O)N(C)C)c1=O)C(=O)NS(=O)(=O)C1CC1 (some centres undefined),Ki,[1],28 µM
Cc1c(Cl)nc(NC(=O)OC(C)(C)C)c(=O)n1C(C(=O)N[C@@H](CC1CC1)C(=O)NS(=O)(=O)C1CC1)c1ccccc1 (some centres undefined),Ki,[1],9.6 µM
Cc1c(Cl)nc(NC(=O)OC(C)(C)C)c(=O)n1C(C(=O)Nc1ccccc1C(=O)NS(=O)(=O)c1ccc(C(F)(F)F)cc1)c1ccccc1 (centres undefined),Ki,[1],3.8 µM
same,Ki,NS3 protease,1.5 µM
C=C[C@@H]1C[C@]1(NC(=O)C(c1ccccc1)n1c(C)c(Cl)nc(NCC(N)=O)c1=O)C(=O)NS(=O)(=O)C1CC1 (some centres undefined),Ki,[1],12 µM
C=C[C@@H]1C[C@]1(NC(=O)C(c1ccccc1)n1c(C)c(Cl)nc(NC(=O)OC(C)(C)C)c1=O)C(=O)O (stereo in doubt; 29a),Ki,[1],11 µM
C=C[C@@H]1C[C@]1(NC(=O)[C@H](NC(=O)[C@@H](NC(=O)OC(C)(C)C)C(C)(C)C)c1ccc(OC)cc1)C(=O)NS(=O)(=O)C1CC1,Ki,[1],34 µM
C=C[C@@H]1C[C@]1(NC(=O)[C@@H](NC(=O)[C@@H](NC(=O)OC(C)(C)C)C(C)(C)C)c1ccc(OC)cc1)C(=O)NS(=O)(=O)C1CC1,Ki,[1],5.4 µM
C=C[C@@H]1C[C@]1(NC(=O)C(c1ccc(OC)cc1)n1c(C)c(Cl)nc(NC(=O)OC(C)(C)C)c1=O)C(=O)NS(=O)(=O)C1CC1 (some centres undefined),Ki,[1],7.2 µM
C=C[C@@H]1C[C@]1(NC(=O)C(c1ccccc1)n1c(C)c(Cl)nc(NCCc2ccccc2)c1=O)C(=O)NS(=O)(=O)C1CC1 (some centres undefined),Ki,[1],8.3 µM
C=C[C@@H]1C[C@]1(NC(=O)C(c1ccccc1)n1c(C)c(Cl)nc(NCCN2CCOCC2)c1=O)C(=O)NS(=O)(=O)C1CC1 (some centres undefined),Ki,[1],11 µM
O=C(O)CNc1nc(Cl)c(-c2ccccc2)n(CC(=O)Nc2ccccc2C(=O)NS(=O)(=O)c2ccc(C(F)(F)F)cc2)c1=O,Ki,[1],3 µM
same,Ki,NS3 protease,5.6 µM
C=C[C@@H]1C[C@]1(NC(=O)C(c1ccccc1)n1c(C)c(Cl)nc(NCCC(C)(C)C)c1=O)C(=O)NS(=O)(=O)C1CC1 (some centres undefined),Ki,[1],6.8 µM
C=C[C@@H]1C[C@]1(NC(=O)C(c1ccccc1)n1c(C)c(Cl)nc(N)c1=O)C(=O)NS(=O)(=O)C1CC1 (some centres undefined),Ki,[1],11 µM
